Test results from ChEMBL document CHEMBL1147961, “Synthesis and biological evaluation of new 6-s-cis locked 1,2,25-trihydroxyprevitamin D3 analogues” (2007).

Columns and labels:
[1] = target: T1, Vitamin D-binding protein (Homo sapiens) (UniProt P02774); assay: Binding affinity to human DBP relative to 1-alpha,25-(OH)2-D3
T1 sequence (whole entry): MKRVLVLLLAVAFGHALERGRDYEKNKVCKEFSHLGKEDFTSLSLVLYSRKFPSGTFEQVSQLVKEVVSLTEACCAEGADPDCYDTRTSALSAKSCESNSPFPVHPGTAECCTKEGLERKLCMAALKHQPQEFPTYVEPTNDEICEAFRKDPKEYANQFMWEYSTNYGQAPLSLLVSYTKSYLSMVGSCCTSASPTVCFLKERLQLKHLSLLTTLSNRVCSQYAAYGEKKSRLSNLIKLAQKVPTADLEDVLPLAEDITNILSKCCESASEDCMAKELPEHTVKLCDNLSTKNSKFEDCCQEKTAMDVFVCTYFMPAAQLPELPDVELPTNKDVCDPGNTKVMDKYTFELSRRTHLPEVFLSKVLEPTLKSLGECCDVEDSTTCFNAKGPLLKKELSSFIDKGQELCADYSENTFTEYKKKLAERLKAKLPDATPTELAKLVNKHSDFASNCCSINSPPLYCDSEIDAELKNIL

[2] = target: T2, Vitamin D3 receptor (Sus scrofa) (UniProt A3RGC1); assay: Displacement of [3H]1-alpha,25-(OH)2-D3 from VDR in pig intestinal mucosa relative to 1-alpha,25-(OH)2-D3; type: tissue-based
T2 sequence (whole entry): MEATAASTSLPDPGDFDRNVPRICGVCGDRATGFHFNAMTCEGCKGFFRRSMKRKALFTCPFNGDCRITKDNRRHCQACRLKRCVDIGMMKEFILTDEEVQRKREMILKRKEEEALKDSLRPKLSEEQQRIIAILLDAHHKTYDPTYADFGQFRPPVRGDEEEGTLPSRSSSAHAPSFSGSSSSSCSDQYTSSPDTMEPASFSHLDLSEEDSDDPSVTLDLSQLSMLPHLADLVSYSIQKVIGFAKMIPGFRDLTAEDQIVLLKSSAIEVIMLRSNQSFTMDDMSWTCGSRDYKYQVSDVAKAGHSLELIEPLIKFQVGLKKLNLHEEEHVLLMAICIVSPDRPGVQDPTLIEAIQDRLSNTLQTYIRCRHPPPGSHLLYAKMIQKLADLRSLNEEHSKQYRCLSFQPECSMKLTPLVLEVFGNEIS
How it was run: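 Competitive binding using high-speed supernatant of intestinal mucosa homogenates from normal pigs, competing against [3H]-1α,25-(OH)2-D3. Relative affinity taken from the concentration displacing 50% of tracer, with 1α,25-(OH)2-D3 set at 100%.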

MCF7 [3] = assay: Antiproliferative activity against human MCF7 cells after 72 hrs relative to 1-alpha,25-(OH)2-D3; type: functional
How it was run: (§1)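 MCF-7 breast cancer cells (ATCC) incubated 72 h with a range of concentrations of analogues, reference 1α,25-(OH)2-D3 or vehicle. Proliferation read as [3H]thymidine incorporation.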

MCF7 [4] = assay: Antiproliferative activity against human MCF7 cells at 1 uM after 72 hrs relative to 1-alpha,25-(OH)2-D3; type: functional; conditions: MCF7, 72 h; how it was run: as §1

Activity [1]	Activity [2]	Structure (SMILES)	Activity (MCF7 [3])	inhibition at 1 µM (MCF7 [4])
7%	< 0.1%	C[C@H](CCCC(C)(C)O)[C@H]1CC[C@H]2C(/C=C\C3=C[C@@H](O)[C@@H](O)[C@@H](O)C3)=CCC[C@]12C	0%	
2%	< 0.1%	C[C@H](CCCC(C)(C)O)[C@H]1CC[C@H]2C(/C=C\C3=C[C@H](O)[C@@H](O)[C@H](O)C3)=CCC[C@]12C	0%	
4%	0.2%	C[C@H](CCCC(C)(C)O)[C@H]1CC[C@H]2C(/C=C\C3=C[C@@H](O)[C@@H](O)[C@H](O)C3)=CCC[C@]12C	2%	
8%	2%	C[C@H](CCCC(C)(C)O)[C@H]1CC[C@H]2C(/C=C\C3=C[C@@H](O)[C@H](O)[C@H](O)C3)=CCC[C@]12C	6%	70%
